Measured values: paper PMC8966054 (Bioorganic & medicinal chemistry letters, 2022)

Legend:
[1] = Human liver microsome stability / intrinsic clearance; type: in vitro ADME; settings: for CLint scaled: human, liver microsomes
[2] = Mouse liver microsome stability / intrinsic clearance; type: in vitro ADME; settings: for CLint scaled: mouse, liver microsomes
In vivo rat cassette PK = settings: iv, 0.25 mg/kg
hD4R = molecular target: T1, hD4R (Homo sapiens, UniProt P21917); assay: D4R competitive radioligand binding
T1 sequence (P21917 1-419): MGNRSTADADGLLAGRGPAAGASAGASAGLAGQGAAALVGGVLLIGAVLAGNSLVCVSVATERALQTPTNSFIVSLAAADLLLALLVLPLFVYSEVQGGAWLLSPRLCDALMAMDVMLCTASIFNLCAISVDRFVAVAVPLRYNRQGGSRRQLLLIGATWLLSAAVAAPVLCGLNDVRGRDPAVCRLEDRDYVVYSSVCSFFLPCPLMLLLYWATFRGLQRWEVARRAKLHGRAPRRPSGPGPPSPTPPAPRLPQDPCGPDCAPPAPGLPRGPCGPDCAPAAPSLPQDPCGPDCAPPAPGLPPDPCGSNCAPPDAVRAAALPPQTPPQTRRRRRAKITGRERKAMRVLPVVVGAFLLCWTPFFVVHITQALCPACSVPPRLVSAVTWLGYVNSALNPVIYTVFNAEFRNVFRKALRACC
How it was run: (§1)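 Ki from competitive inhibition of radioligand binding in membranes from HEK293 cells stably expressing the human receptor. [3H]N-methylspiperone was used for D2R, D3R and D4R, and [3H]SCH23390 for D1R and D5R.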

[3] = system: other dopamine receptors (D1-3,5); assay: Binding at other dopamine receptors; set-up: species or system human
How it was run: as §1

Mouse plasma stability = type: in vitro ADME
Metabolite ID study = type: in vitro ADME
6-OHDA mouse model = 6-OHDA mouse model ref 13; cited from earlier work
[4] = Human plasma protein binding; type: in vitro ADME; settings: fraction unbound

SMILES | CLint scaled [1] [mL/min/kg] | CLint scaled [2] [mL/min/kg] | further results
FC(F)(F)c1cccc(COC2CCN(Cc3ccc4[nH]cnc4c3)CC2)c1 [Compound 9m] | 32.9 | 76.4 | –
Cn1cnc2cc(CN3CCC(OCc4cccc(C(F)(F)F)c4)CC3)ccc21 [Compound 9p] | 63.3 | 85.2 | clearance (In vivo rat cassette PK): 107 mL/min/kg
Fc1cccc(CO[C@H]2CCCN(Cc3ncn4ccccc34)C2)c1 [Compound 8n] | – | – | D4 activity (hD4R): much less active or inactive
Cc1c(Cl)cccc1NC(=O)CN1CCC(OCc2ccc(F)c(F)c2)CC1 [Compound 11a] | 145 | 287 | Selectivity against the other dopamine receptors [3]: selective for D4; C0 (In vivo rat cassette PK): 91 ng/mL; clearance (In vivo rat cassette PK): 22 mL/min/kg
Cn1ncc2cc(CN3CCC(OCc4cccc(C(F)(F)F)c4)CC3)ccc21 [Compound 9w] | 63.3 | 85.2 | –
Fc1ccc(COC2CCN(Cc3ccc4[nH]cnc4c3)CC2)cc1F [Compound 9n] | < 20 | 93.9 | clearance (In vivo rat cassette PK): 235 mL/min/kg
Fc1ccc(COC2CCN(Cc3cc4ccc(Cl)cc4[nH]3)CC2)cc1F [Compound 9y] | 23.5 | 83.2 | C0 (In vivo rat cassette PK): 36.9 ng/mL
Fc1ccc(CO[C@H]2CCCN(Cc3cn4ccccc4n3)C2)cc1F [Compound 8i] | 689 | 1400 | –
Cc1cc(NC(=O)CN2CCC(OCc3ccc(F)c(F)c3)CC2)ccc1F [Compound 11d] | 49.5 | 306 | Human liver microsome stability [1]: moderately stable; Selectivity against the other dopamine receptors [3]: selective for D4; Mouse plasma stability (Mouse plasma stability): not stable; Plasma stability (footnote symbol in mPPB column) (Mouse plasma stability; mouse plasma): c; Mouse liver microsome stability [2]: moderately stable
Fc1cc(COC2CCN(Cc3ccc4[nH]cnc4c3)CC2)ccc1Cl [Compound 9l] | 48.3 | 90.4 | clearance (In vivo rat cassette PK): 199 mL/min/kg
Cc1nc(CN2CCC(OCc3cccc(C(F)(F)F)c3)CC2)c2ccccn12 [Compound 9i] | 85.3 | 272 | –
Fc1cc(COC2CCN(Cc3cn4ccccc4n3)CC2)ccc1Cl [Compound 9d] | 44.1 | 96.8 | clearance (In vivo rat cassette PK): 134 mL/min/kg
Fc1cccc(COC2CCN(Cc3cn4ccccc4n3)CC2)c1 [Compound 9a] | < 23.1 | 380 | Human liver microsome stability [1]: stable; Mouse liver microsome stability [2]: modestly stable; Fold improvement of D4 activity vs 3-O-derivative (hD4R): 10 fold
FC(F)(F)Oc1cccc(CO[C@H]2CCCN(Cc3ncc4ccccn34)C2)c1 [Compound 8q] | – | – | D4 activity (hD4R): much less active or inactive
COc1ccc(CN2CCC[C@H](OCc3cccc(F)c3)C2)cc1F [Compound 8a] | – | – | Selectivity against the other dopamine receptors [3]: selective
Cn1ncc2cc(CN3CCC(OCc4ccc(F)c(F)c4)CC3)ccc21 [Compound 9u] | – | 104 | clearance (In vivo rat cassette PK): 140 mL/min/kg
COc1ccc(CN2CCO[C@H](COc3ccccc3)C2)cc1F [Compound 1, reference compound] | – | 2130 | Human liver microsome stability [1]: highly unstable; Major metabolic liability (metabolite ID) (Metabolite ID study): N-dealkylation; Mouse liver microsome stability [2]: highly unstable; Dyskinesia AIM (abnormal involuntary movement) scores (6-OHDA mouse model): dose-dependent reduction; Plasma Protein Binding (%fu) hPPB [4]: 3.1 %fu
FC(F)(F)c1cccc(COC2CCN(Cc3cc4ccc(Cl)cc4[nH]3)CC2)c1 [Compound 9z] | 26.9 | 71.5 | –
COc1ccc(CN2CCC[C@@H](OCc3ccc(F)c(C)c3)C2)cc1F [Compound 8d] | – | – | Fold less active, (R)-enantiomer vs (S)-enantiomer at D4 (hD4R): 15 fold
Cn1ncc2cc(CN3CCC(OCc4ccc(Cl)c(F)c4)CC3)ccc21 [Compound 9v] | 42.7 | 85.3 | –
Fc1cc(COC2CCN(Cc3ncc4ccccn34)CC2)ccc1Cl [Compound 9e] | 212 | 917 | Human liver microsome stability [1]: not as stable; Mouse liver microsome stability [2]: not as stable
FC(F)(F)c1cccc(COC2CCN(Cc3cn4ccccc4n3)CC2)c1 [Compound 9c] | 44.6 | 310 | –
Fc1ccc(CO[C@H]2CCCN(Cc3ncn4ccccc34)C2)cc1F [Compound 8o] | 622 | 5370 | –
COc1ccc(CN2CCC[C@H](OCc3ccc(F)c(F)c3)C2)cc1F [Compound 8b] | 272 | 1260 | –
Fc1cccc(COC2CCN(Cc3ncn4ccccc34)CC2)c1 [Compound 9h] | 340 | 1260 | Human liver microsome stability [1]: not as stable; Mouse liver microsome stability [2]: not as stable
Fc1ccc(COC2CCN(Cc3cn4ccccc4n3)CC2)cc1F [Compound 9b] | < 20 | 158 | Human liver microsome stability [1]: stable; Mouse liver microsome stability [2]: modestly stable; clearance (In vivo rat cassette PK): 116 mL/min/kg
Cc1cccc(CO[C@H]2CCCN(Cc3ncc4ccccn34)C2)n1 [Compound 8r] | – | – | D4 activity (hD4R): much less active or inactive
Cc1nc(CN2CCC(OCc3ccc(Cl)c(F)c3)CC2)c2ccccn12 [Compound 9j] | 114 | 140 | –
